Reference: PubChem BioAssay
Values without a mark were called inactive. Records with an inconclusive call do not appear. Activity calls are given as the source filed them.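 The calls were made as follows, unless noted: active = inhibition over a set limit, the all-compound mean plus 3 SD, in both replicate runs; inconclusive = over that limit in just one replicate run; inactive = at or under that limit in both runs.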

Key:
[1] = OD615 S. cerevisiae growth inhibition, permissive medium, pilot counter-assay, permissive growth control for S. cerevisiae lifespan shortening project (AID 705;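 active = growth inhibition above 25% in both replicates, a cutoff set 3 SD above the mean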); conditions: OD615, 24 h, at 10 µM, hits give high values
Procedure, shortened: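 assay system = Saccharomyces cerevisiae strain carrying genetically modified DeaD replicative-lifespan system | medium = SC raffinose/galactose permissive medium | dosing = 10 µM single dose, 0.25% DMSO | schedule = 24 h compound exposure at 30 °C after 4 h pre-growth | measured by = OD at 615 nm | read-out basis = growth inhibition from lowered OD615 after 24 h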

[2] = Restrictive medium S. cerevisiae growth inhibition, OD615, pilot screen of yeast lifespan reduction project, restrictive growth control (AID 706;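 active = growth inhibition above a set limit, 3 SD over mean compound inhibition, in both replicates, cut at about 43% in these data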;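 also: modified DeaD lifespan yeast strain shifted to restrictive glucose medium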); conditions: OD615, 48 h, at 10 µM, hits give high values
Procedure, shortened: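 Buffer or medium: CSMM-D glucose medium. Material: genetically modified Saccharomyces cerevisiae, DeaD replicative lifespan assay strain. Times: 48 h compound exposure at 30 °C. Measured by: optical density at 615 nm.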

[3] = viability gain of MRP-1-high H69AR cells under doxorubicin, pilot screen, MRP-1 activator project, CellTiter-Glo, duplicate (AID 807;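 active = viability increase at or above a cutoff of the median across tested compounds plus 3 SD, cut at about 8.5% in these data, passing the limit was not always enough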;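 also: compound pretreatment 18-22 h then 72 h combined with doxorubicin; 0% = doxorubicin alone and 100% = vehicle without doxorubicin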); conditions: H69AR viability with doxorubicin, CellTiter-Glo luminescence; at 10 µM; hits give high values
[4] = growth suppression of beta-catenin knockout HCT116, pilot screen, human colon tumor cells (AID 823;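 active = cell viability at or below a set limit in both duplicate runs, the limit being the all-compound median minus 4 SD, cut at about 23% in these data, passing the limit was not always enough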;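 also: 0% = wells killed by 20 µM Hyamine and 100% = untreated DMSO cell wells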); conditions: CellTiter-Glo, 60 h, at 10 µM, hits give low values
[5] = growth suppression of PTEN-deleted HCT116, pilot screen, cell-based, HCT116 clonal line, CellTiter-Glo (AID 824;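 active = viability at or below 27.92% in each of two runs, the all-compound median minus 4 SD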;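 also: 0% = 20 µM Hyamine control and 100% = vehicle cell control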); conditions: 60 h, at 10 µM, hits give low values
[6] = inhibitors of the yeast RAM network, pilot screen, dse1pr::URA3 reporter, 5-FOA selection (AID 869);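 also: 0% = DMSO wells with no growth and 100% = 10 µM 1-NA-PP1 with full growth; RAM network block rescues cells from 5-FOA so hits raise OD615 growth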; conditions: S. cerevisiae dse1pr::URA3 5-FOA growth, OD615, 2 d; at 10 µM; hits give high values; strain carries analog-sensitive mutant Cbk1 kinase
[7] = RAM signaling pathway blockade in yeast – S. cerevisiae, Pdr1DBD-CYC8 efflux-inhibited sensitized strain, primary screen (AID 1298;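 active = RAM network inhibition above 8.4% in each of two replicates, 3 SD over the compound average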;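 also: 0% = DMSO untreated cells without growth and 100% = 10 µM 1-NA-PP1 full growth; higher means more yeast growth rescued from 5-FOA killing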); conditions: S. cerevisiae cbk1-as DSE1-URA3 strain, 5-FOA growth OD615, 2 d; at 50 µM; hits give high values

Row | Compound | growth inhibition [1] | growth inhibition [2] | viability increase [3] | viability [4] | viability [5] | inhibition [6] | RAM network inhibition [7]
1 | Cc1nc2cc(-c3cccc(F)c3)nn2c(C)c1CCC(=O)N1CCN(c2ccccn2)CC1 | -0.315% | 3.5% | -1.74% | 87.2% | 77.1% | 0.32% | 4.65%
2 | O=C(Nc1nc2c(Cl)ccc(Cl)c2s1)c1ccco1 | -22% | -3.32% | -6.22% | 90.1% | 85.2% | 1.41% | 2.84%
3 | CCCN1C(=O)c2cc(C(=O)NCCc3cccc(C)c3)ccc2C1O (configuration not stated) | -2.76% | 1.97% | -3.1% | 104% | 104% | 0.08% | 1.65%
4 | Brc1ccc(CSc2nnc(-c3ccccn3)n2Cc2ccco2)cc1 | 2.3% | 28.9% | -3.69% | 15.2% (active) | 15.7% (active) | 2.53% | 7.63%
5 | CCOC1CCCCC1NS(=O)(=O)c1ccc(Cl)cc1 (configuration not stated) | -3.5% | 1.71% | -3.23% | 99.3% | 91.7% | 1.5% | 2.71%
6 | O=C(CSc1ncnc2c1oc1ccccc12)NCc1ccc(F)cc1 | -0.505% | -4.67% | -3.33% | 68.6% | 81% | -0.055% | -2.13%
7 | CCCn1c(NCc2ccc(N(C)C)cc2)nc2ccccc21 | -11.6% | -8.42% | -1.82% | 70.8% | 70.9% | 0.405% | 5.4%
8 | CC1Cc2ccccc2N1C(=O)C1CCCN(S(=O)(=O)c2cccc3cccnc23)C1 (configuration not stated) | -6.46% | -11% | -5.48% | 67.9% | 62.2% | 2.08% | 7.93%
9 | Cc1nn(-c2ccccc2)c(C)c1C(=O)OCC(=O)Nc1ccc2c(c1)OCO2 | -15.6% | -15.7% | -0.97% | 95.3% | 92.9% | 3.68% | 3.09%
10 | CCN1C(=O)c2cccc3c(NC(=O)c4ccc(S(=O)(=O)N5CCOCC5)cc4)ccc1c23 | 14.5% | 3.86% | -6.36% | 65.6% | 65.8% | 1.11% | 2.6%
11 | CC(=O)C1=C(O)C(=O)N(CC(=O)O)C1c1ccccc1Cl (configuration not stated) | 0.915% | 9.59% | -0.3% | 104% | 104% | 2.28% | 2.43%
12 | CCCCOCCCNC(=O)Cc1cccs1 | -16.7% | -10.3% | -2.03% | 91.8% | 90% | 0.465% | 5.12%
13 | COc1ccc(N2CCN(C(=O)c3ccc(CS(=O)(=O)c4ccc(OC)cc4)o3)CC2)cc1 | -9.34% | -3.61% | -1.85% | 92.1% | 79.2% | 1.83% | 4.78%
14 | CN(Cc1ccccc1)C(=O)CCC(=O)N(C)Cc1ccccc1 | -1.99% | 4.61% | -0.27% | 103% | 90.2% | 0.97% | -0.11%
15 | CCSc1nnc(NC(=O)c2ccccc2)s1 | -19.1% | 0.02% | 1.94% | 95.2% | 98.7% | 1.25% | 4.7%
16 | CCCN(CCC)CCNC(=O)Cn1cnc2sc(C)c(S(=O)(=O)N3CCOCC3)c2c1=O | -0.07% | -5.45% | -2.63% | 95.3% | 98% | 0.875% | 2.96%
17 | O=C(CCNS(=O)(=O)c1cccc2nsnc12)NC1CCCc2ccccc21 (configuration not stated) | -9.18% | -13.1% | -4.33% | 88.2% | 90.3% | 1.23% | 0.26%
18 | Cc1occc1-c1nc(-c2ccccn2)no1 | -14.3% | 3.22% | -4.5% | 71.2% | 67.7% | 0.16% | 1.6%

Row | Compound | growth inhibition [1] | growth inhibition [2] | viability increase [3] | viability [4] | viability [5] | inhibition [6] | RAM network inhibition [7]
19 | COc1c(Cl)ccc(Cl)c1C(=O)OCC(=O)O | -7.06% | -27.7% | -2.73% | 86% | 86.9% | 1.39% | 4.54%
20 | O=C(CCCOc1ccccc1)Nc1cccc(C(=O)O)c1 | -0.54% | 3.65% | 0.34% | 96% | 98.6% | 2.61% | 2.71%
21 | CCCCCn1c(SCc2cccc(C)c2)nc2c1c(=O)[nH]c(=O)n2C | -12.8% | -18.8% | -7.54% | 70.1% | 66.4% | 1.67% | 5.94%
22 | Cc1oc(-c2ccccc2)nc1CS(=O)CC(=O)N1CCc2ccccc2C1 (configuration not stated) | 5.38% | 22.9% | -2.89% | 97.8% | 99.8% | 1.62% | 1.69%
23 | CCCC(=O)Nc1ccc(N2CCCCC2)cc1 | -9.5% | -9.51% | -2.5% | 87.2% | 94.4% | 3.02% | 5.92%
24 | N#CC1=C2SCN(c3ccccc3)CN2C(=O)CC1c1c(Cl)cccc1Cl (configuration not stated) | -3.85% | 18.9% | -7.7% | 84.3% | 93% | 1.14% | 4.42%
25 | NS(=O)(=O)c1ccc(S(=O)(=O)NCCc2ccccc2)cc1 | -4.76% | 8.78% | 0.73% | 93.3% | 94.9% | 1% | 3.88%
26 | COc1ccc(OC)c(CCNC(=O)Cn2sc3nc(C)cc(C)c3c2=O)c1 | 18.3% | 70.4% (active) | -8.04% | 2.27% (active) | 4.4% (active) | 1.38% | 11.3%
27 | Cc1cc2cc(CNS(=O)(=O)c3ccccc3)ccc2n1C | -4.47% | 3.34% | -1.48% | 85.2% | 86.2% | 0.71% | 2.49%
28 | C=CCN1C(=Nc2ccccc2)SC/C1=C\C(=O)OC | -14.6% | -4.42% | -2.34% | 89% | 89.8% | 0.81% | 6.77%
29 | COc1ccccc1NC(=O)Cc1noc(CSc2nnc(C)s2)n1 | -3.75% | 0.765% | -2.11% | 97.2% | 97.6% | 0.43% | 5.03%
30 | CCCCn1c(=O)[nH]c2ccccc21 | -4.76% | -21.1% | -1.44% | 106% | 104% | 1.69% | 2.05%
31 | CCN1CCN(c2ncnc3c2sc2nc(N4CCOCC4)c4c(c23)CCC4)CC1 | -5.5% | -14.1% | -4.51% | 85.1% | 86.3% | 0.195% | 5.27%
32 | COC(=O)c1cc(=O)nc2scc(C)n12 | -13% | -18.9% | -0.3% | 103% | 99.5% | 0.885% | 4.74%
33 | O=C(CSc1ncnc2c1oc1ccccc12)NC1CCCCC1 | -5.42% | 3.17% | -0.15% | 95% | 85.3% | 1.92% | 4.21%
34 | COc1ccc(C2C(C(=O)Nc3cccc(C)n3)c3ccccc3C(=O)N2C)cc1OC (configuration not stated) | 5.62% | 5.49% | -1.04% | 103% | 99.6% | -0.04% | 3.5%
35 | O=C(O)CCCC(=O)NCCCc1ccccc1 | -6.08% | 3.99% | -2.85% | 98.5% | 89.8% | 1.02% | 2.45%
36 | CCOC(=O)c1ccc(NC2c3ccccc3C(=O)N2c2cccnc2)cc1 (configuration not stated) | 0.43% | 1.2% | -3.72% | 65.5% | 67.6% | 0.67% | 2.21%
